ChEMBL document CHEMBL1135435, “Synthesis and pharmacological evaluation of 5-(4-biphenyl)-3-methyl-4-phenyl-1,2,4-triazole derivatives as a novel class of selective antagonists for the human vasopressin V(1A) receptor” (J Med Chem, 2002)

What was measured:
Vasopressin V2 receptor [1] = target: Vasopressin V2 receptor (Homo sapiens, UniProt P30518); assay: Binding affinity at cloned human Vasopressin V2 receptor stably expressed in CHO cells, using [3H]AVP as radioligand; type: cell-based
Method in brief: (§1)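 Membranes from CHO cells stably expressing cloned human receptor; [3H]AVP (0.5-1.0 nM) with graded test concentrations in 50 mM Tris-HCl pH 7.4, 10 mM MgCl2, 0.1% BSA, 60 min at 25 °C. Stopped with ice-cold Tris buffer, rapid GF/B filtration, scintillation counting. Nonspecific binding with 1 μM unlabeled AVP. Ki = IC50/(1+[L]/Kd); Kd from Scatchard: 0.39 nM (V1A), 1.21 nM (V2).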

Vasopressin V1a receptor [2] = target: Vasopressin V1a receptor (Homo sapiens, UniProt P37288); assay: Binding affinity at cloned human Vasopressin V1a receptor stably expressed in CHO cells, using [3H]AVP as radioligand; type: cell-based
Sequence of Vasopressin V1a receptor (Homo sapiens, UniProt P37288) (P37288 whole entry): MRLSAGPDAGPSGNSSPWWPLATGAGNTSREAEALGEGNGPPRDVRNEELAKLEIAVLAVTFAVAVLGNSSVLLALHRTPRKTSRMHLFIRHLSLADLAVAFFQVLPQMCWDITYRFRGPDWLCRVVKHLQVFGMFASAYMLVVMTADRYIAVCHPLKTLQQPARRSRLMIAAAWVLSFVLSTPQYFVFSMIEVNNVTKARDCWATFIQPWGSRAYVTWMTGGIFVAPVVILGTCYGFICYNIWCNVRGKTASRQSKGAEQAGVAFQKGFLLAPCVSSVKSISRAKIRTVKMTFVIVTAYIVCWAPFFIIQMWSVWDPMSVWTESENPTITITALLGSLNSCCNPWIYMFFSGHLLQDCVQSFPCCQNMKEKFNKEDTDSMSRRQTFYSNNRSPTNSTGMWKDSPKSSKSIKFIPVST
Method in brief: as §1, with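 “AVP.” for “AVP. Ki = IC50/(1+[L]/Kd); Kd from Scatchard: 0.39 nM (V1A), 1.21 nM (V2).”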

[3] = Selectivity ratio of affinity at human Vasopressin V2 receptor to that of human Vasopressin V1a receptor.
Method in brief: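 Ratio of hV2 Ki to hV1A Ki, each from [3H]AVP displacement on membranes of CHO cells stably expressing the cloned human receptor (60 min, 25 °C, filtration read-out; Ki via Cheng–Prusoff using Scatchard Kd).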

Vasopressin V1a receptor [4] = target: Vasopressin V1a receptor (Rattus norvegicus, UniProt P30560); assay: Binding affinity at Vasopressin V1a receptor, performed using [3H]AVP on rat liver
Sequence of Vasopressin V1a receptor (Rattus norvegicus, UniProt P30560) (P30560 whole entry): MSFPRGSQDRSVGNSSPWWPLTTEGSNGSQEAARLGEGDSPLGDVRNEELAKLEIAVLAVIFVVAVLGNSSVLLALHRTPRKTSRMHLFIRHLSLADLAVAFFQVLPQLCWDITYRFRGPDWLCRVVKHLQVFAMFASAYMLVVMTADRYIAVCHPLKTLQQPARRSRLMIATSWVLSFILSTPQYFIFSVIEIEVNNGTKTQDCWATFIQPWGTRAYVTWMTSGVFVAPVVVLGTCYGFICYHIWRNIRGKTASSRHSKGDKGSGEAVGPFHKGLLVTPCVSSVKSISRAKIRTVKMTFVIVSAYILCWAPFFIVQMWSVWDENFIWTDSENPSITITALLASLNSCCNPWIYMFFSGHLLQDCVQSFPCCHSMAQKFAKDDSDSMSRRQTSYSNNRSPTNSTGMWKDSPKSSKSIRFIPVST
Method in brief: (§2)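 [3H]AVP binding on plasma membranes prepared from rat liver (V1A) or rat kidney (V2). Ki from four to six independent experiments in duplicate, mean ± SEM; selectivity expressed as V2/V1A Ki ratio.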

[5] = target: Vasopressin V2 receptor (Rattus norvegicus) (UniProt Q00788); assay: Selectivity ratio (Ki) of affinity at rat Vasopressin V2 receptor to that of rat Vasopressin V1a receptor; method in brief: as §2
Sequence of Vasopressin V2 receptor (Rattus norvegicus) (Q00788 whole entry): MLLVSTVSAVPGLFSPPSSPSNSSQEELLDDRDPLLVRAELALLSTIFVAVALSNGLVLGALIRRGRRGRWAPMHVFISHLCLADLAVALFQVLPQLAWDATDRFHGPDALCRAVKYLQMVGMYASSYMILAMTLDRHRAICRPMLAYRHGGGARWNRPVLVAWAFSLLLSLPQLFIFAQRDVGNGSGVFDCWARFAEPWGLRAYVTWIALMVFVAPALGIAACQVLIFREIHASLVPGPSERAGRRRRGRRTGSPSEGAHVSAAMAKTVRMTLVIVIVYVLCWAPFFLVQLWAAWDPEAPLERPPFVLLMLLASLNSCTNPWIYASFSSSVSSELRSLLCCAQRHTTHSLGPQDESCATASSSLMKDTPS

Vasopressin V2 receptor [6] = target: Vasopressin V2 receptor (Rattus norvegicus, UniProt Q00788); assay: Binding affinity at Vasopressin V2 receptor, performed using [3H]AVP on rat kidney; method in brief: as §2
Sequence of Vasopressin V2 receptor (Rattus norvegicus, UniProt Q00788) (Q00788 whole entry): as above

Sequence of Vasopressin V2 receptor (Homo sapiens, UniProt P30518) (P30518 whole entry): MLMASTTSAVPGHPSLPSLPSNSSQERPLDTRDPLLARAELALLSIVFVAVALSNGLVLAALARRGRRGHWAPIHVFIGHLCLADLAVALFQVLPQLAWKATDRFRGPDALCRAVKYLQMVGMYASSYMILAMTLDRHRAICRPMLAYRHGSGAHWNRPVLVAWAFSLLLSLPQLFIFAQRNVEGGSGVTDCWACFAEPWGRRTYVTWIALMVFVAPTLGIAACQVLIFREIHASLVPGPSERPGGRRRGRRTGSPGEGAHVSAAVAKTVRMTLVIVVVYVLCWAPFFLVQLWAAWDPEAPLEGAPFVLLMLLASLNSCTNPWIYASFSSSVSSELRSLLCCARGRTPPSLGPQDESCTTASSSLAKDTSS

Row | SMILES | Ki (Vasopressin V2 receptor [1]) [nM] | Ki (Vasopressin V1a receptor [2]) [nM] | Ratio [3] | Ki (Vasopressin V1a receptor [4]) [nM] | Ratio [5] | Ki (Vasopressin V2 receptor [6]) [nM]
1 | Cc1nnc(-c2ccc(-c3ccccc3)cc2)n1-c1ccccc1OCCCCN1CCN(C)CC1 | 10200 | 29.1 | 360 | – | – | –
2 | COc1ccccc1-n1c(C)nnc1-c1ccc(-c2ccccc2)cc1 | 2460 | 120 | 21 | – | – | –
3 | Cc1cccc(OCc2ccc(C(=O)N3CCN(C)CC3)cc2)c1-n1c(C)nnc1-c1ccc(-c2ccccc2)cc1 | 8520 | 8.09 | 1100 | – | – | –
4 | Cc1nnc(-c2ccc(-c3ccccc3)cc2)n1-c1ccccc1OCCCCCCn1ccnc1 | 11100 | 9.06 | 1200 | – | – | –
5 | Cc1nnc(-c2ccc(-c3ccccc3)cc2)n1-c1ccccc1OCCCC1CCNCC1 | 7370 | 7.84 | 940 | – | – | –
6 | Cc1cccc(OCc2ccc(C(=O)N3CCC(N4CCCCC4)CC3)cc2)c1-n1c(C)nnc1-c1ccc(-c2ccccc2)cc1 | 1920 | 1.01 | 1900 | 32.4 | 57 | 1840
7 | Cc1nnc(-c2ccc(-c3ccccc3)cc2)n1-c1ccccc1OCCCCC1CCNCC1 | 4430 | 2.12 | 2100 | – | – | –
8 | Cc1nnc(-c2ccc(-c3ccccc3)cc2)n1-c1ccccc1OCCCCCCN1CCC(N2CCCCC2)CC1 | 979 | 1.05 | 930 | 9.69 | 100 | 1010
9 | CC(=O)NCCCOc1ccc(C(=O)N2CCC(N3C(=O)CCc4ccccc43)CC2)cc1 | > 10000 | > 10000 | – | – | > 430 | > 10000
10 | Cc1nnc(-c2ccc(-c3ccccc3)cc2)n1-c1cccc(OCCCCCCN2CCN(C)CC2)c1 | – | 214 | – | – | – | –
11 | Cc1nnc(-c2ccc(-c3ccccc3)cc2)n1-c1ccc(OCCCCCCN2CCN(C)CC2)cc1 | – | > 10000 | – | – | – | –
12 | Cc1nnc(-c2ccc(-c3ccccc3)cc2)n1-c1ccccc1OCCCCCCCCN1CCN(C)CC1 | 8890 | 13.2 | 670 | – | – | –
13 | COc1ccc(S(=O)(=O)N2c3ccc(Cl)cc3[C@](O)(c3ccccc3Cl)[C@@H]2C(=O)N2CCC[C@H]2C(N)=O)cc1OC [RELCOVAPTAN] | 178 | – | – | – | – | 285
14 | Cc1nnc(-c2ccc(-c3ccccc3)cc2)n1-c1ccccc1OCCC1CCNCC1 | 8170 | 55.5 | 150 | – | – | –
15 | Cc1nnc(-c2ccc(-c3ccccc3)cc2)n1-c1ccccc1OCCCCCN1CCN(C)CC1 | 4850 | 4.09 | 1200 | – | – | –
16 | Cc1nnc(-c2ccc(-c3ccccc3)cc2)n1-c1ccccc1OCc1ccc(C(=O)N2CCN(C)CC2)cc1 | 585 | 3.03 | 190 | 62.7 | 5.8 | 364
17 | CN(C)C1CCN(C(=O)/C=C2/c3ccccc3N(C(=O)c3ccc(NC(=O)c4ccccc4-c4ccccc4)cc3)CCC2(F)F)CC1 | 1.19 | 0.62 | 1.9 | 0.16 | 4.8 | 0.77
18 | Cc1nnc(-c2ccc(-c3ccccc3)cc2)n1-c1ccccc1OCCCCCCCN1CCN(C)CC1 | 2470 | 4.5 | 550 | – | – | –
19 | Cc1nnc(-c2ccc(-c3ccccc3)cc2)n1-c1ccccc1OCCCCCCCCCCN1CCN(C)CC1 | 14300 | 39.4 | 360 | – | – | –
20 | Cc1nnc(-c2ccc(-c3ccccc3)cc2)n1-c1ccccc1OCCCN1CCN(C)CC1 | 10200 | 38.3 | 270 | – | – | –
21 | Cc1nnc(-c2ccc(-c3ccccc3)cc2)n1-c1ccccc1OCCCCCC(=O)N1CCN(C)CC1 | 6650 | 9.16 | 730 | – | – | –
22 | Cc1cccc(OCCCCCCN2CCN(C)CC2)c1-n1c(C)nnc1-c1ccc(-c2ccccc2)cc1 | 14400 | 1.46 | 9900 | 102 | 110 | 11700
23 | Cc1nnc(-c2ccc(-c3ccccc3)cc2)n1-c1ccccc1OCCCCCCN1CCCCC1 | 6930 | 13.9 | 500 | – | – | –
24 | Cc1nnc(-c2ccc(-c3ccccc3)cc2)n1-c1ccccc1OCCCCCCN1CCN(C)CC1 | 1780 | 1.04 | 1700 | 17.3 | 72 | 1240
